Inhibition data for five compounds are collected here from PubChem BioAssay AID1899 (The Scripps Research Institute Molecular Screening Center, 2009).

The campaign covered roughly 300,000 compounds. About 1,000 (0.33%) were called active. Many of the other results were omitted from the sample, so actives are more common in it than they were. Values without a mark were called inactive.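 Rule for the calls: active = inhibition above the mean of all tested compounds plus 3 SD, set per screening campaign (cut at about 45% in these data); inactive = the rest.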

As a reminder, the inhibition is the drop in the measured response relative to a control, in per cent.

This assay has as its system HCV core protein (residues 1-106) dimerization. Briefly: inhibitors of HCV core protein dimerization, primary screen, biochemical, TR-FRET, high-throughput (AID 1899). The note with it: TR-FRET GST/Flag-core106 dimerization, 1536-well; at 5 µM; stronger effect = higher value. In short, it runs like this: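 System – GST-tagged and Flag-tagged HCV core protein residues 1-106 · Repeats – one well for each compound · Technique – TR-FRET 671 and 617 nm emission · Doses – one concentration, 5 µM, in 0.5% DMSO · Times – 4 h, 22.5 °C incubation · Also added – Eu donor and XL665 acceptor anti-tag antibodies · Measure – percent inhibition of core106 dimerization signal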
In general terms: TR-FRET usually uses a lanthanide donor and a delayed reading to cut background.
As for `Cc1cccc(N2C(=O)NC(=O)/C(=C\c3cnn(-c4ccccc4)c3)C2=O)c1`, the inhibition was 46.9% (active).
The same measure for `COc1cccc(N2C(=O)NC(=O)/C(=C\c3cn(C)c4ccccc34)C2=O)c1`: -2.56%.
Regarding `O=C1NC(=O)N(c2ccccc2)C(=O)/C1=C/c1ccc([N+](=O)[O-])s1`, the inhibition was -5.13%.
The same measure for `CN1C2C=C(N(C(=O)c3ccc(Cl)cc3)c3ccccc3)CC1CC2` (stereo not given): -2.38%.
Under `CSC1=NP(=S)(SC)N(C)c2nc3n(c21)CCC3` (stereo not given) stands 8.93%.
